Source: ChEMBL document CHEMBL1122782, “Bulky amine analogues of ketoprofen: potent antiinflammatory agents” (J Med Chem, 1984)

Assays:
[1] = test system: Rattus norvegicus; assay: Ulcerogenicity was measured in stomach during the 3 week adjuvant arthritis test.(animals with ulcers/animals in test) at 0.0014 mM/kg (0.50 mg); format: functional
In short: (§1)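 Male Sprague-Dawley rats (200–230 g) were injected in the plantar tissue of one hind paw with 0.1 mL of 0.6% M. butyricum suspension in heavy mineral oil. Daily oral gavage began on the day of adjuvant injection and ran for the 21 days, with drug suspended in 1% gum tragacanth or a corn oil-water emulsion. At the end the rats were sacrificed and the small intestine and stomach were examined for ulcers. Results are given as animals with ulcers/animals tested.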

[2] = test system: Rattus norvegicus; assay: Antiinflammatory efficacy is measured by the weight gain in rats during the 3 week adjuvant arthritis test at 0.0014 mM/kg (0.50 mg); format: functional
In short: (§2)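 Rats were adjuvant-injected (M. butyricum in mineral oil, one hind paw) or given a mineral-oil placebo. They were dosed by gavage daily for 21 days from the injection day, with vehicle only for both control groups, then weighed at the end. Weight gain % = (treated − adjuvant control)/(negative control − adjuvant control) × 100.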

[3] = test system: Rattus norvegicus; assay: Ulcerogenicity was measured in intestine during the 3 week adjuvant arthritis test.(animals with ulcers/animals in test) at 0.0014 mM/kg (0.50 mg); format: functional; in short: as §1
[4] = species: Rattus norvegicus; assay: Compound was evaluated for highest non-ulcerogenic dose (less than 50% ulcer incidence); format: functional; details: read-out: ED50
In short: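 Taken from the 21-day adjuvant arthritis test in male Sprague-Dawley rats dosed orally each day from the day of adjuvant injection. Small intestines and stomachs were examined for ulceration at the end. The value is the highest dose giving less than 50% ulcer incidence.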

[5] = test system: Rattus norvegicus; assay: Antiinflammatory efficacy is measured by the percent inhibition of paw volume during the 3 week adjuvant arthritis test at 0.0014 mM/kg (0.50 mg); format: functional
In short: (§3)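 Male Sprague-Dawley rats (200–230 g) were used in groups of eight. Each received 0.1 mL of 0.6% M. butyricum in heavy mineral oil into the plantar tissue of one hind paw. Daily oral gavage in 1% gum tragacanth or corn oil-water emulsion began on the injection day and ran 21 days. Total hind paw volume was measured by mercury displacement, and inhibition was taken versus vehicle-treated adjuvant controls.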

[6] = test system: Rattus norvegicus; assay: Ulcerogenicity was measured in intestine during the 3 week adjuvant arthritis test.(animals with ulcers/animals in test) at 0.008 mM/kg (2.86 mg); format: functional; in short: as §1
[7] = test system: Rattus norvegicus; assay: Potency relative to phenylbutazone at 0.0014 mM/kg; format: functional
[8] = test system: Rattus norvegicus; assay: Ulcerogenicity was measured in stomach during the 3 week adjuvant arthritis test.(animals with ulcers/animals in test) at 0.008 mM/kg (2.86 mg); format: functional; in short: as §1
[9] = test system: Rattus norvegicus; assay: Antiinflammatory efficacy is measured by the weight gain in rats during the 3 week adjuvant arthritis test at 0.008 mM/kg (2.86 mg); format: functional; in short: as §2
[10] = test system: Rattus norvegicus; assay: Antiinflammatory efficacy is measured by the weight gain in rats during the 3 week adjuvant arthritis test at 0.011 mM/kg (3.94 mg); format: functional; in short: as §2
[11] = test system: Rattus norvegicus; assay: Antiinflammatory efficacy is measured by the weight gain in rats during the 3 week adjuvant arthritis test at 0.16 mM/kg (70.4 mg); format: functional
In short: (§4)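 Male Sprague-Dawley rats (200–230 g), eight per group, received 0.1 mL of 0.6% M. butyricum in heavy mineral oil (negative controls: mineral oil) into one hind-paw plantar tissue. Daily gavage in 1% gum tragacanth or corn oil-water emulsion began on the injection day, for 21 days. Weight gain is expressed as (treated − adjuvant control)/(negative control − adjuvant control) × 100.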

[12] = test system: Rattus norvegicus; assay: The mean increase in paw volume was compared between drug treated groups and placebo to calculate the percent inhibition in rats at 0.02 mmol/kg by carrageenan Edema Assay; 40-49; format: functional
[13] = test system: Rattus norvegicus; assay: Ulcerogenicity was measured in intestine during the 3 week adjuvant arthritis test, no of animals with ulcers out of animals tested at 0.32 mM/kg (141 mg) was reported; toxic; format: functional, organism-based; in short: as §1
[14] = test system: Rattus norvegicus; assay: Antiinflammatory efficacy is measured by the weight gain in rats during the 3 week adjuvant arthritis test at 0.02 mM/kg (8.80 mg); format: functional; in short: as §2
[15] = test system: Rattus norvegicus; assay: Antiinflammatory efficacy is measured by the percent inhibition of paw volume during the 3 week adjuvant arthritis test at 0.02 mM/kg (8.80 mg); format: functional; in short: as §3
[16] = test system: Rattus norvegicus; assay: Ulcerogenicity was measured in intestine during the 3 week adjuvant arthritis test, no of animals with ulcers out of 4 animals tested at 0.08 mM/kg (35.2 mg) was reported; format: functional
In short: (§5)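 In the 21-day adjuvant arthritis model, male Sprague-Dawley rats (200–230 g) received an M. butyricum mineral-oil suspension into one hind paw. They were dosed daily by gavage from the day of injection. At the end of the study the rats were killed, and the small intestines were examined for ulcers. Results are given as the number of ulcerated animals over the number tested.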

[17] = test system: Rattus norvegicus; assay: Ulcerogenicity was measured in stomach during the 3 week adjuvant arthritis test, no of animals with ulcers out of 4 animals tested at 0.08 mM/kg (35.2 mg) was reported; format: functional; in short: as §1
[18] = test system: Rattus norvegicus; assay: Antiinflammatory efficacy is measured by the percent inhibition of paw volume during the 3 week adjuvant arthritis test at 0.08 mM/kg (35.2 mg); format: functional; in short: as §3
[19] = test system: Rattus norvegicus; assay: The percent inhibition was calculated from the average differences in hind paw volume between the adjuvant injected controls and the adjuvant-injected medicated rats at 0.08 mmol/kg; 80-89; format: functional
[20] = test system: Rattus norvegicus; assay: Ulcerogenicity was measured in intestine during the 3 week adjuvant arthritis test, no of animals with ulcers out of 4 animals tested at 0.16 mM/kg (70.4 mg) was reported; format: functional; in short: as §5
[21] = test system: Rattus norvegicus; assay: Ulcerogenicity was measured in stomach during the 3 week adjuvant arthritis test, no of animals with ulcers out of 4 animals tested at 0.16 mM/kg (70.4 mg) was reported; format: functional; in short: as §1
[22] = test system: Rattus norvegicus; assay: Antiinflammatory efficacy is measured by the weight gain in rats during the 3 week adjuvant arthritis test at 0.08 mM/kg (35.2 mg); format: functional; in short: as §2
[23] = test system: Rattus norvegicus; assay: Antiinflammatory efficacy is measured by the percent inhibition of paw volume during the 3 week adjuvant arthritis test at 0.005 mM/kg (2.20 mg); format: functional; in short: as §3
[24] = test system: Rattus norvegicus; assay: Antiinflammatory efficacy is measured by the weight gain in rats during the 3 week adjuvant arthritis test at 0.005 mM/kg (2.20 mg); format: functional; in short: as §2
[25] = test system: Rattus norvegicus; assay: Antiinflammatory efficacy is measured by the weight gain in rats during the 3 week adjuvant arthritis test at 0.55 mM/kg (113 mg); format: functional; in short: as §4
[26] = test system: Rattus norvegicus; assay: Antiinflammatory efficacy is measured by the weight gain in rats during the 3 week adjuvant arthritis test at 0.278 mM/kg (57.2 mg); format: functional; in short: as §4
[27] = test system: Rattus norvegicus; assay: Antiinflammatory efficacy is measured by the percent inhibition of paw volume during the 3 week adjuvant arthritis test at 0.08 mM/kg (32.24 mg); format: functional; in short: as §3
[28] = test system: Rattus norvegicus; assay: Ulcerogenicity was measured in stomach during the 3 week adjuvant arthritis test, no of animals with ulcers out of 3 animals tested at 0.32 mM/kg (130 mg) was reported; format: functional; in short: as §1
[29] = test system: Rattus norvegicus; assay: Antiinflammatory efficacy is measured by the weight gain in rats during the 3 week adjuvant arthritis test at 0.005 mM/kg (2.03 mg); format: functional; in short: as §2
[30] = test system: Rattus norvegicus; assay: Antiinflammatory efficacy is measured by the weight gain in rats during the 3 week adjuvant arthritis test at 0.02 mM/kg (8.11 mg); format: functional; in short: as §2
[31] = test system: Rattus norvegicus; assay: Antiinflammatory efficacy is measured by the percent inhibition of paw volume during the 3 week adjuvant arthritis test at 0.02 mM/kg (8.11 mg); format: functional; in short: as §3
[32] = test system: Rattus norvegicus; assay: Antiinflammatory efficacy is measured by the percent inhibition of paw volume during the 3 week adjuvant arthritis test at 0.005 mM/kg (2.03 mg); format: functional; in short: as §3
[33] = test system: Rattus norvegicus; assay: Ulcerogenicity was measured in intestine during the 3 week adjuvant arthritis test, no of animals with ulcers out of 3 animals tested at 0.32 mM/kg (130 mg) was reported; format: functional; in short: as §5
[34] = test system: Rattus norvegicus; assay: Potency relative to phenylbutazone at 0.02 […]; format: functional
[35] = test system: Rattus norvegicus; assay: Ulcerogenicity was measured in intestine during the 3 week adjuvant arthritis test, no of animals with ulcers out of 8 animals tested at 0.08 mM/kg (32.4 mg) was reported; format: functional; in short: as §5
[36] = test system: Rattus norvegicus; assay: The percent inhibition was calculated from the average differences in hind paw volume between the adjuvant injected controls and the adjuvant-injected medicated rats at 0.08 mmol/kg; 90-99; format: functional
[37] = test system: Rattus norvegicus; assay: Antiinflammatory efficacy is measured by the weight gain in rats during the 3 week adjuvant arthritis test at 0.08 mM/kg (32.24 mg); format: functional; in short: as §2
[38] = test system: Rattus norvegicus; assay: Ulcerogenicity was measured in stomach during the 3 week adjuvant arthritis test, no of animals with ulcers out of 8 animals tested at 0.08 mM/kg (32.4 mg) was reported; format: functional; in short: as §1
[39] = test system: Rattus norvegicus; assay: The mean increase in paw volume was compared between drug treated groups and placebo to calculate the percent inhibition in rats at 0.02 mmol/kg by carrageenan Edema Assay; 50-59; format: functional

COc1ccc2c(c1)c(CC(=O)O)c(C)n2C(=O)c1ccc(Cl)cc1 [INDOMETHACIN]
Ulcerogenic index [1]: 6
Weight gain [2]: 14%
Ulcerogenic index [3]: 3
highest non-ulcerogenic dose [4]: 0.4 µmol/kg
Inhibition [5]: 63%
Ulcerogenic index [6]: 17
Potency [7]: 20%
Ulcerogenic index [8]: 5
Weight gain [9]: 48%
Weight gain [10]: 38%

CC(CN1CCCCC1CC1CCCCC1)c1cccc(C(O)c2ccc(Cl)cc2)c1 (configuration not stated)
Weight gain [11]: 84%
inhibition in vivo at 20 µmol/kg [12]: 40%
highest non-ulcerogenic dose [4]: 1 µmol/kg
Ulcerogenic index [13]: Toxic
Weight gain [14]: 69%
Inhibition [15]: 70%
Ulcerogenic index [16]: 1
Ulcerogenic index [17]: 0
Inhibition [18]: 88%
inhibition in vivo at 80 µmol/kg [19]: 80%
Ulcerogenic index [20]: 3
Ulcerogenic index [21]: 0
Weight gain [22]: 87%
Inhibition [23]: 64%
Weight gain [24]: 40%

CC(C)Cc1ccc(C(C)C(=O)O)cc1 (configuration not stated) [IBUPROFEN]
highest non-ulcerogenic dose [4]: 210 µmol/kg
Weight gain [25]: 18%
Weight gain [26]: 1%

CC(CN1CCCCC1CC1CCCCC1)c1cccc(C(O)c2ccccc2)c1 (configuration not stated)
Inhibition [27]: 110%
Ulcerogenic index [28]: 1
Weight gain [29]: 13%
Weight gain [30]: 36%
highest non-ulcerogenic dose [4]: 8 µmol/kg
Inhibition [31]: 82%
Inhibition [32]: 37%
Ulcerogenic index [33]: 3
Relative potency [34]: 8.6%
Ulcerogenic index [35]: 1
inhibition in vivo at 80 µmol/kg [36]: 90%
Weight gain [37]: 67%
Ulcerogenic index [38]: 1
inhibition in vivo at 20 µmol/kg [39]: 30%
